Experimental findings from PMC9066187 (RSC Advances, 2019) are described below.

Like-named read-outs stand apart in the source and are kept apart here. Bounds are passed on as bounds.

In series [1] the test system is mixture of tyrosine kinases extracted from HT-29 cell line. It is filed as biochemical, human. Conditions: 10 μM.
A further series deals with purified Src kinase (Homo sapiens, UniProt P12931). Description: biochemical. Conditions: for inhibition at 10 µM: read-out: Src kinase inhibition.
Sequence of purified Src kinase (P12931 whole entry, looked up): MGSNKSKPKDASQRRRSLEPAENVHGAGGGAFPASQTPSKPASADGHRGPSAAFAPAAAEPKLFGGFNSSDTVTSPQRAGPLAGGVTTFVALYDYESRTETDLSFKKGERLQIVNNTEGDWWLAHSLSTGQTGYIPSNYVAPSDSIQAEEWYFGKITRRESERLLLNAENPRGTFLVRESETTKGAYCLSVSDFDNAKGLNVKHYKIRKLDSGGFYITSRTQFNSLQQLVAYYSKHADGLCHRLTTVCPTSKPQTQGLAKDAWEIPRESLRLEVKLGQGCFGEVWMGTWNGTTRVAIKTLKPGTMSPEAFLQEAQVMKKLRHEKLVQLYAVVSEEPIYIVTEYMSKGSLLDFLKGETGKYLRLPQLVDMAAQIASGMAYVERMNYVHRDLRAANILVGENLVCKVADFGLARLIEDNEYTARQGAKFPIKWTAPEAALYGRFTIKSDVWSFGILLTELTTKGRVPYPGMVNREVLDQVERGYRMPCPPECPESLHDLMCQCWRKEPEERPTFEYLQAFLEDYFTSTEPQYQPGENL
The subject of series [2] is HCT-116 cells. Description: Annexin V-FITC/PI apoptosis/necrosis assessment, HCT-116. It is filed as cell-based, human. Conditions: 10 μM, 48 h, versus control. The method, boiled down: (§1)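 Human colorectal cancer cells were exposed to 10 μM test compound for 48 h, then stained with annexin V-FITC/PI and analysed by flow cytometry to separate apoptotic from necrotic cells. Each population is expressed as a percentage of total events and compared with untreated control. Values are mean ± SD, n = 3.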

Series [3] has as its system HT-29 cells. Nature of the series: cells. Conditions: Homo sapiens, HT-29, 72 h; for viability at 10 µM: read-out: viability drop compared to control cells.
The subject of series [4] is LS-174T colorectal cancer cells. Description: cells. Conditions: Homo sapiens, LS174T, 72 h, read-out: viability drop compared to control cells.
Series [5] has as its system HCT-116 cells. Nature of the series: Cell cycle distribution by DNA cytometry, HCT-116. Format: cell-based, human. Conditions: 10 μM, 48 h.
Series [6] deals with HT-29 cells. Nature of the series: Cell cycle distribution by DNA cytometry, HT-29. It is filed as cell-based, human. Conditions: 10 μM, 48 h; for cells in S-phase: control 27.3 ± 0.6%; for cell population in G0/G1-phase: control 53.4 ± 2.7%; for cell population in G2/M-phase: control 19.3 ± 1.6%.
Series [7] relates to HT-29 cells. Nature of the series: Annexin V-FITC/PI apoptosis/necrosis assessment, HT-29. It is filed as cell-based, human. Conditions: 10 μM, 48 h, versus control. Summed up: as §1
For series [8], the system named is HCT-116 cells. Description: Cyto-ID autophagy assessment, HCT-116. It is filed as cell-based, human. Conditions: 10 μM, 48 h.
Series [9] deals with HT-29 cells. Nature of the series: Cyto-ID autophagy assessment, HT-29. Conditions: for inhibition at 10 µM: Homo sapiens, HT-29, 48 h, read-out: inhibition of autophagy. Format: cell-based, human.
Series [10] relates to HCT-116 cells. Conditions: 72 h; for viability drop compared to control cells: 100 μM.
Series [11] concerns HCT-116 cells. Nature of the series: cells. Conditions: Homo sapiens, HCT-116, 72 h; for IC50: 72 h; for viability at 10 µM: read-out: viability drop compared to control cells.
The subject of series [12] is HT-29 cells. Conditions: 72 h; for viability drop compared to control cells: 100 μM.
Series [13] concerns LS-174T colorectal cancer cells. Conditions: 100 μM; 72 h.

Take `COc1cc(C)cc(-c2nc(Nc3cc(C(F)(F)F)cc(C(F)(F)F)c3)ncc2-c2ccnc(Cl)c2)c1` [Compound 7]: in series [1], the multi-kinase inhibitory effect was 37.4 ± 3.7%. In addition, at purified Src kinase, the “Src kinase inhibitory activity in words (dose-response)” value (from here on “Src kinase inhibitory activity”) is “moderate inhibitory activity” and the inhibition – broadly, the relative decrease from the control value, in per cent – at 10 µM amounted to 42.3 ± 10.3%. In the series with HCT-116 cells [2], the “increase of necrotic cell population” value was 3.4 folds. In addition, in the series on HT-29 cells [3], the IC50 (as a rule, the midpoint of a concentration-inhibition curve) was found to be 9.4 ± 0.5 µM and the viability (as a rule, the share of living cells, or the viability signal relative to a control) at 10 µM is > 50%. In series [4], the viability at 100 µM was > 50%.
Regarding `COc1cc(C)cc(-c2nc(Nc3cc(C(F)(F)F)cc(C(F)(F)F)c3)ncc2-c2ccnc(-c3ccccc3)c2)c1` [Compound 8a], in series [1], the multi-kinase inhibitory effect was found to be 23 ± 0.4%. Moreover, at purified Src kinase, the “Src kinase selectivity index” value is listed as 2.4 and the inhibition at 10 µM came out at 54 ± 0.6%.
Turning to `COc1cc(C)cc(-c2nc(Nc3cc(C(F)(F)F)cc(C(F)(F)F)c3)ncc2-c2ccnc(-c3cccnc3)c2)c1` [Compound 8b], the multi-kinase inhibitory effect in series [1] stood at 26.6 ± 2.4%. In addition, at purified Src kinase, the EC50 (as a rule, the concentration needed to bring the measured effect to its halfway point) is 1.3 ± 0.3 µM; the “Src kinase selectivity index” value is 2.9; the inhibition at 10 µM stood at 77.8 ± 1.3%. The “cells in S-phase” value in the series on HCT-116 cells [5] (control 36.4 ± 4.1%) was 22.8 ± 2.3%. The “cells in G0/G1-phase” value in the series with HCT-116 cells [5] (control 39.5 ± 4.6%) was found to be 50.2 ± 1.0%. Also, in the series on HT-29 cells [6], the “cells in S-phase” value was found to be 21.0 ± 0.9% and the “cell population in G0/G1-phase” value stood at 58.8 ± 1.8%. In the series on HCT-116 cells [2], the “increase of apoptotic cell population” value was 3.8 folds and the “increase of necrotic cell population” value came to 2.9 folds. For the same molecule, in the series on HT-29 cells [7], the “increase of apoptotic cell population” value worked out at 2.5 folds. Also, in the series on HCT-116 cells [8], the “autophagic signal higher than control cells” value is reported as 54%. Also, the inhibition at 10 µM in the series with HT-29 cells [9] amounted to 21%. Besides, in the series with HCT-116 cells [10], the midpoint of inhibition, the IC50, lay at 32.4 ± 2.8 µM and the “R (resistance fraction)” value was found to be 3.7 ± 0.9%. For the same molecule, in the series on HCT-116 cells [11], the IC50 is > 25 µM and the viability at 10 µM lay in the range of 30 to 45%. In the series with HT-29 cells [3], the IC50 amounted to 11.3 ± 0.5 µM and the viability at 10 µM lay in the range of 35 to 45%.
As for `COc1cc(C)cc(-c2nc(Nc3cc(C(F)(F)F)cc(C(F)(F)F)c3)ncc2-c2ccnc(-c3cccc(C(C)=O)c3)c2)c1` [Compound 8c], the viability at 10 µM in the series with HT-29 cells [3] was 35 to 45%.
In the case of `COc1cc(C)cc(-c2nc(Nc3cc(C(F)(F)F)cc(C(F)(F)F)c3)ncc2-c2ccnc(-c3ccc(C#N)cc3)c2)c1` [Compound 8f], the viability at 10 µM (with HCT-116 cells [11]; in the series with HT-29 cells [3]; in series [4]) was > 50% throughout. Further, the viability at 100 µM in series [4] was > 50%.
As to `COc1cc(C)cc(-c2nc(Nc3cc(C(F)(F)F)cc(C(F)(F)F)c3)ncc2-c2ccnc(-c3ccc(N(C)C)cc3)c2)c1` [Compound 8g], the multi-kinase inhibitory effect in series [1] is 33.1 ± 0.4%. On purified Src kinase, the inhibition at 10 µM worked out at 28.5 ± 1.2%. The viability at 10 µM with HCT-116 cells [11] is 30 to 45%; with HT-29 cells [3] it was > 50%. In addition, the viability at 100 µM in series [4] is > 50%.
Take `COc1cc(C)cc(-c2nc(Nc3cc(C(F)(F)F)cc(C(F)(F)F)c3)ncc2-c2ccnc(-c3ccc(N(c4ccccc4)c4ccccc4)cc3)c2)c1` [Compound 8h]: the “viability drop compared to control cells” value (in the series on HCT-116 cells [10]; in the series with HT-29 cells [12]; in series [13]) was “failed to show any considerable antiproliferative/cytotoxic effects” throughout.
As to `COc1cc(C)cc(-c2nc(Nc3cc(C(F)(F)F)cc(C(F)(F)F)c3)ncc2-c2ccnc(-c3ccc(Oc4ccccc4)cc3)c2)c1` [Compound 8j], in [1], the multi-kinase inhibitory effect is 26 ± 0.5%. In addition, on purified Src kinase, the “Src kinase selectivity index” value worked out at 2.1 and the inhibition at 10 µM was found to be 54.9 ± 1.6%.
Take `Cc1cc(O)cc(-c2nc(Nc3cc(C(F)(F)F)cc(C(F)(F)F)c3)ncc2-c2ccnc(-c3ccccc3)c2)c1` [Compound 10a]: in series [1], the multi-kinase inhibitory effect is 24.7 ± 4.6%. Further, the “Src kinase inhibitory activity” value at purified Src kinase was “completely inactive”. Moreover, in the series with HT-29 cells [6], the “cell population in G2/M-phase” value turned out to be 24.8 ± 0.4%, the “cells in S-phase” value worked out at 29.8 ± 0.6% and the “cell population in G0/G1-phase” value came out at 45.4 ± 0.6%. In the series on HCT-116 cells [2], the “increase of apoptotic cell population” value came out at 7.5 folds and the “increase of necrotic cell population” value was 4.0 folds. In addition, the inhibition at 10 µM in the series with HT-29 cells [9] came to 24%. For the same molecule, in the series with HCT-116 cells [11], inhibition was half-maximal at 10.3 ± 0.6 µM (IC50) and the viability at 10 µM lay in the range of 30 to 45%. In the series on HT-29 cells [3], the IC50 was 9.9 ± 0.3 µM and the viability at 10 µM was > 50%.
For the molecule `Cc1cc(O)cc(-c2nc(Nc3cc(C(F)(F)F)cc(C(F)(F)F)c3)ncc2-c2ccnc(-c3cccnc3)c2)c1` [Compound 10b], the “Src kinase inhibitory activity” value on purified Src kinase was “completely inactive”. In the series on HT-29 cells [6], the “cell population in G2/M-phase” value amounted to 25.1 ± 0.6% and the “cells in S-phase” value is reported as 23.0 ± 0.5%. Further, in the series on HCT-116 cells [2], the “increase of apoptotic cell population” value turned out to be 4.7 folds and the “increase of necrotic cell population” value was found to be 2.4 folds. Further, the “increase of apoptotic cell population” value with HT-29 cells [7] was 2.3 folds. Also, in the series with HCT-116 cells [8], the “autophagic signal higher than control cells” value is 30%. In the series with HCT-116 cells [10], half-maximal inhibition (IC50) required 25.9 ± 1.3 µM and the “R (resistance fraction)” value is recorded as <1%. In the series with HCT-116 cells [11], the IC50 was > 25 µM and the viability at 10 µM lay in the range of 30 to 45%. In the series on HT-29 cells [3], 6.4 ± 0.5 µM corresponded to half-maximal inhibition (IC50) and the viability at 10 µM was > 50%.
Take `CC(=O)c1cccc(-c2cc(-c3cnc(Nc4cc(C(F)(F)F)cc(C(F)(F)F)c4)nc3-c3cc(C)cc(O)c3)ccn2)c1` [Compound 10c]: the viability at 10 µM is 30 to 45% with HCT-116 cells [11], 35 to 45% in the series with HT-29 cells [3] and > 50% in series [4]. In addition, the viability at 100 µM in [4] is > 50%.
On to `CC(=O)c1ccc(-c2cc(-c3cnc(Nc4cc(C(F)(F)F)cc(C(F)(F)F)c4)nc3-c3cc(C)cc(O)c3)ccn2)cc1` [Compound 10d], for which, in the series with HT-29 cells [3], the viability at 10 µM is 35 to 45%. Besides, in series [4], the viability at 10 µM was > 50% and the viability at 100 µM was > 50%.
Regarding `Cc1cc(O)cc(-c2nc(Nc3cc(C(F)(F)F)cc(C(F)(F)F)c3)ncc2-c2ccnc(-c3ccc(C#N)cc3)c2)c1` [Compound 10f], in [1], the multi-kinase inhibitory effect is reported as 23.9 ± 7.4%. Besides, the “Src kinase inhibitory activity” value at purified Src kinase is “completely inactive”. Moreover, in the series with HCT-116 cells [2], the “increase of apoptotic cell population” value is given as 15.2 folds and the “increase of necrotic cell population” value came to 3.7 folds. In the series on HT-29 cells [7], the “increase of apoptotic cell population” value stood at 1.7 folds. The “autophagic signal higher than control cells” value with HCT-116 cells [8] was determined as 99%. In the series with HCT-116 cells [11], the IC50 came to 9.2 ± 0.8 µM and the viability at 10 µM fell in the range of 30 to 45%. Besides, in the series with HT-29 cells [3], the IC50 was 7.2 ± 1.1 µM.
As to `Cc1cc(O)cc(-c2nc(Nc3cc(C(F)(F)F)cc(C(F)(F)F)c3)ncc2-c2ccnc(-c3ccc(N(C)C)cc3)c2)c1` [Compound 10g], the multi-kinase inhibitory effect in [1] came to 39 ± 0.4%. On purified Src kinase, this molecule displayed an EC50 of 3.7 ± 0.7 µM. Also, the inhibition at 10 µM on purified Src kinase stood at 51.3 ± 9.8%. Further, the “R (resistance fraction)” value stood at 41.6 ± 3.2% with HCT-116 cells [10] and 12.9 ± 3.9% with HT-29 cells [12]. The IC50 with HCT-116 cells [11] came out at 9.4 ± 0.9 µM; in the series with HT-29 cells [3], 24.2 ± 2.1 µM. Besides, the viability at 10 µM in the series with HCT-116 cells [11] was 30 to 45%. For the same molecule, in series [4], the viability at 100 µM is > 50%.
As for `Cc1cc(O)cc(-c2nc(Nc3cc(C(F)(F)F)cc(C(F)(F)F)c3)ncc2-c2ccnc(-c3ccc(N(c4ccccc4)c4ccccc4)cc3)c2)c1` [Compound 10h], the “viability drop compared to control cells” value (in the series with HCT-116 cells [10]; in the series on HT-29 cells [12]; in [13]) was “failed to show any considerable antiproliferative/cytotoxic effects” throughout.
For the molecule `Cc1cc(O)cc(-c2nc(Nc3cc(C(F)(F)F)cc(C(F)(F)F)c3)ncc2-c2ccnc(-c3ccc(Oc4ccccc4)cc3)c2)c1` [Compound 10j], in series [1], the multi-kinase inhibitory effect stood at 30.2 ± 0.4%. Moreover, the viability at 10 µM in the series on HCT-116 cells [11] was 30 to 45%; in the series with HT-29 cells [3] it was 35 to 45%; in series [4], > 50%. Besides, in [4], the viability at 100 µM is > 50%.
On to `CCN(CC)CCCC(C)Nc1ccnc2cc(Cl)ccc12` (stereo not drawn) [chloroquine, reference compound], for which the “autophagic signal higher than control cells” value with HCT-116 cells [8] came out at 65%. In addition, the “effect on autophagy in words” value in the series on HT-29 cells [9] (HT-29, 10 μM, 48 h, Cyto-ID) was “induced autophagy”.
